{"data": "Measured values gathered from unrelated publications", "MAP2K5": "Dual specificity mitogen-activated protein kinase kinase 5 (MAP2K5, Homo sapiens, UniProt Q13163)", "note": "Each line is one published result; the experiments were not run side by side."}
{"Compound": "C#Cc1n[nH]c2c(-c3cn(C(C)c4ccccn4)c(=O)[nH]c3=O)cc(F)cc12 (centres unmarked)", "target": "Fibroblast growth factor receptor 1 (FGFR1, Homo sapiens, UniProt P11362)", "assay": "enzyme activity, inhibitor", "conditions": "1 µM", "endpoint": "inhibition", "result": "3.8%"}
{"Compound": "CN1CC[C@@]2(C)c3cc(OC(=O)Nc4ccccc4)ccc3N(C)[C@@H]12", "target": "Muscarinic acetylcholine receptor M5 (CHRM5, Homo sapiens, UniProt P08912)", "assay": "ligand displacement, radioligand", "conditions": "10 µM", "endpoint": "inhibition", "result": "6.5%"}
{"Compound": "Cc1nn(C)cc1-c1nc2c(N3CCN(Cc4ccc(Cl)cc4)CC3)c(Cl)cnc2[nH]1", "target": "MAP2K5", "assay": "binding, competition with immobilised ligand", "conditions": "1 µM", "endpoint": "remaining binding", "result": "58%"}
{"Compound": "COc1ncccc1-c1cnn2ccc(N3CCN(C(=O)OC(C)C)CC3)nc12", "target": "Peripheral plasma membrane protein CASK (CASK, Homo sapiens, UniProt O14936)", "assay": "binding, competition with immobilised ligand", "conditions": "1 µM", "endpoint": "remaining binding", "result": "93%"}
{"Compound": "Nc1ncc(-c2nc(N3CCOCC3)nc(N3CCOCC3)n2)c(C(F)F)n1", "target": "MAP2K5", "assay": "binding, competition with immobilised ligand", "conditions": "10 µM", "endpoint": "remaining binding", "result": "39%"}
{"Compound": "CO[C@H]1/C=C/O[C@@]2(C)Oc3c(C)c(O)c4c(O)c(c(/C=N/N5CCN(C6CCCC6)CC5)c(O)c4c3C2=O)NC(=O)/C(C)=C\\C=C\\[C@H](C)[C@H](O)[C@@H](C)[C@@H](O)[C@@H](C)[C@H](OC(C)=O)[C@@H]1C", "target": "dppA (Mycobacterium tuberculosis, UniProt I6X811)", "assay": "thermal stability", "conditions": "100 µM", "endpoint": "ΔTm", "result": "> 1.5 °C"}
{"Compound": "CCN(CC)CCCC[C@H](NC(=O)[C@H](CC(C)C)NC(=O)[C@H](C)NC(=O)[C@H](Cc1ccccc1)NC(=O)c1ccc(C(C)(C)C)cc1)C(=O)N[C@@H](CO)C(=O)OC", "target": "Melanocortin receptor 4 (MC4R, Homo sapiens, UniProt P32245)", "assay": "ligand displacement, radioligand", "conditions": "10 µM", "endpoint": "remaining binding", "result": "84%"}
{"Compound": "Sc1ncnc2nc[nH]c12", "target": "Replicase polyprotein 1a, main protease (Severe acute respiratory syndrome-related coronavirus, UniProt P0C6U8)", "assay": "enzyme activity, inhibitor", "conditions": "200 µM", "endpoint": "remaining activity", "result": "49%"}
